Test system: HEK293 M3R/RGS4, carbachol calcium flux, Fluo4
Assay: potency of compounds enhancing RGS4 activity – cell-based, HEK293 M3R/RGS4, calcium flux, SAR compounds, SAR follow-up (AID 624179)
Summary of the method: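 System – HEK293-FlpIn-TREx cells, M3 receptor, doxycycline-induced RGS4 (10 ng/ml) · Probe or stimulus – carbachol at EC20 as calcium-mobilizing stimulus · Medium – HBSS-HEPES assay buffer, pH 7.4 · Technique – Fluo-4 calcium fluorescence · Compound – 10-point concentration series · Times – 20 min compound pre-incubation at room temperature · Replication – triplicate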

Compound: CC(C)Cn1c(-c2ccc(F)cc2)n[nH]c1=S
- EC50: 3.16 µM

Compound: CN(Cc1ccc(F)cc1)C(=O)C(c1ccccc1)c1ccccc1
- EC50: 2.2 µM

Compound: COC(=O)C1CCCN(C(=O)c2cc(-c3ccc(C)cc3)nc3ccccc23)C1 (stereo not drawn)
- EC50: 4.67 µM

Compound: Cc1ccc(S(=O)(=O)c2ccc(Oc3cccc(C)c3)cc2)cc1
- EC50: 2.76 µM

Compound: S=c1[nH]nc(-c2ccc(Cl)cc2)n1CC1CCCO1 (stereo not drawn)
- EC50: 5.6 µM

Compound: O=C(CNC1CCCCCC1)Nc1ccc(S(=O)(=O)NC2CC2)cc1
- EC50: 5.86 µM

Compound: CCCCn1c(-c2csc(CCC)c2)n[nH]c1=S
- EC50: 2.24 µM

Compound: O=C(Nc1ccccc1N1CCN(C(=O)c2ccccc2)CC1)c1ccc(Cl)o1
- EC50: 4.63 µM

Compound: O=C(CNc1ccccc1)c1ccc([N+](=O)[O-])cc1
- EC50: 6.26 µM

Compound: Cc1ccc(NC(=O)c2cc(-c3cccs3)nc3ccccc23)nc1
- EC50: 3.48 µM

Compound: CCN1CCCC1CNCc1ccccc1OCc1ccc(F)cc1 (stereo not drawn)
- EC50: 7.17 µM

Compound: COC(=O)c1cccc(Nc2nc(-c3cccnc3)nc3ccccc23)c1
- EC50: 2.05 µM

Compound: CCn1cc(CN2CCC(n3nccc3NC(=O)c3ccc(OC)cc3)CC2)cn1
- EC50: 2.98 µM

Reference: PubChem BioAssay AID624179 (Johns Hopkins Ion Channel Center, 2012)
